Bioassay records: PubChem BioAssay, Johns Hopkins Ion Channel Center
TRPC6 inhibitor: blocks the mouse TRPC6 cation channel; hit rate 1.1% among 310,000; HEK293-TRPC6, membrane potential dye, ACh-evoked depolarization; active compounds read low; B-score at 10 µM; Q61143;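 active means B-score under library mean minus 3 SD, initial fluorescence not abnormally high, positive integrated signal ratio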;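 further: B-score derived from integrated fluorescence ratio over the kinetic read; more negative B-score means stronger inhibition of depolarization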
Target sequence (Q61143 whole entry, looked up): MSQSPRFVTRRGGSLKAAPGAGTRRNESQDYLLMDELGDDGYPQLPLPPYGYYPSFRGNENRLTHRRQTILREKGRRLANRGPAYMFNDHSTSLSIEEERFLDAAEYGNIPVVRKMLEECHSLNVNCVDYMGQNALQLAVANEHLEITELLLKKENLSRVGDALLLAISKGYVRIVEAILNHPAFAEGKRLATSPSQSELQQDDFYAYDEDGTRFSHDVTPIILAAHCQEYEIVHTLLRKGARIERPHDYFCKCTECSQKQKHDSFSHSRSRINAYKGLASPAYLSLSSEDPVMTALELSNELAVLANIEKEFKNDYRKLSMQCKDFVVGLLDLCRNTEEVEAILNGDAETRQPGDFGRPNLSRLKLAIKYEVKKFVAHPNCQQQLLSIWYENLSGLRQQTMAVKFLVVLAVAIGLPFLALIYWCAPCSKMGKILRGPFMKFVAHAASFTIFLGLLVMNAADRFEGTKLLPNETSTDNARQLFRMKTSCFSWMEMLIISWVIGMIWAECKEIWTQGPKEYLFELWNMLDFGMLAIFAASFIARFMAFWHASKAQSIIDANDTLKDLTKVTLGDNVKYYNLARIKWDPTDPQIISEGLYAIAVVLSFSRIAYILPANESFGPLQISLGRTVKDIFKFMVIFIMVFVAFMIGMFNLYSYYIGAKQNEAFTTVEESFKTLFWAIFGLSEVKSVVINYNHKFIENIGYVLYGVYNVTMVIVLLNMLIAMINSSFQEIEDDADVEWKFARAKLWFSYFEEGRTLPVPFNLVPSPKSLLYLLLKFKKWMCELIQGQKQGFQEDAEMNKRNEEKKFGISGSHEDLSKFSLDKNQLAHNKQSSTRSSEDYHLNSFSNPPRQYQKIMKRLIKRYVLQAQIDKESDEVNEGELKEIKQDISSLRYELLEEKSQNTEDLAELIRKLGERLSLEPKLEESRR
TRPC4 inh: TRPC4 (mouse) channel inhibition. B-score at 10 µM. Q9QUQ5. HEK293 TRPC4beta/mu-opioid, DAMGO-evoked Fluo4 calcium flux; active compounds read low. AID 2247. hit rate 0.39% among 300,000;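 active means B-score over 3 SD under the library average, no early fluorescence shift, positive overall ratio signal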
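Assay system: HEK293 cells with stable TRPC4beta plus mu-opioid receptor expression; Probe or stimulus: DAMGO in two steps, submaximal then maximal; Dosing: single-point compound dosing; Measured by: Fluo4 calcium-dye fluorescence, kinetic read; Read-out basis: B score from integrated Fluo4 fluorescence ratio.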
TRPC4 act: opens the mouse TRPC4 cation channel; Q9QUQ5; HEK293 TRPC4beta/mu-opioid, Fluo4 calcium fluorescence; active compounds read high; B-score at 10 µM; hit rate 0.49% among 310,000;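 active means B-score above 5 SD of library B-scores, and initial fluorescence ratio not above library mean plus 5 SD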;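 further: positive B-score marks a calcium rise read as TRPC4 activation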
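Material: HEK293 stable line with TRPC4beta plus mu-opioid receptor; technique: Fluo4 calcium-sensitive dye fluorescence, kinetic, 1 Hz baseline; timing: Fluo4 dye loading 45 min at room temperature, 110 s recording; controls: assay buffer as low control, maximal DAMGO as high control; read-out: integrated baseline-normalised fluorescence ratio, converted to per-well B score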
TRPC6 act: activators of mouse TRPC6 channel; AID 2550; B-score at 10 µM; HEK293-TRPC6 membrane potential dye fluorescence; active compounds read high; hit rate 0.13% among 310,000; Q61143;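 active means B-score of the integrated fluorescence ratio above library mean plus 3 SD, and starting fluorescence ratio within library mean plus 5 SD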;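 further: higher score means more depolarization so channel activation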
TRPC4 PAM: TRPC4 (mouse) allosteric potentiation | HEK293 TRPC4beta/mu-opioid, DAMGO EC20, Fluo-4 Ca2+ flux; active compounds read high | B-score at 10 µM | hit rate 0.42% among 310,000 | AID 2227;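 active means B-score of calcium response area above 5 SD of library B-scores, with initial fluorescence ratio within 5 SD of library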;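 further: B-score of integrated fluorescence ratio over time as area under calcium response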
TRPC4 sel inh 2: second check of whether TRPC6 inhibitors also affect mouse TRPC4; inhibition, % at 10 µM; shares compounds with TRPC6 inhibitor; hit rate 42% among 920; HEK293 TRPC4/MOR, membrane potential dye fluorescence; channel activated by saturating DAMGO dose; AID 2776;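 active means compounds whose fluorescence signal differed from control wells by over 3 SD, either direction, in both duplicate plates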
TRPC4 spec: selectivity of TRPC6 inhibitors: effect on mouse TRPC4; shares compounds with TRPC6 inhibitor; HEK293 TRPC4/mu-opioid, membrane potential fluorescence; activity change, negative = inhibition, % at 10 µM; hit rate 61% among 920;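 active means rise or fall in signal beyond 3 SD of buffer-only wells in both replicate plates, either sign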;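 further: integrated kinetic ratio of fluorescence range over baseline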
HEK293 MPD ctr 2-1: parental HEK293 nonspecific activity of TRPC6 inhibitors, second screen | shares compounds with TRPC6 inhibitor | parental HEK293 membrane potential dye fluorescence; maximal acetylcholine challenge after compound addition | signal change vs control, % at 10 µM | hit rate 31% among 920 | AID 2779;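 active means membrane potential signal moving either way by over 3 SD of the maximum-effect control, in both duplicate plates, meaning non-specific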
HEK293 MPD ctr-1: checks TRPC6 inhibitor effects in parental HEK293 cells; shares compounds with TRPC6 inhibitor; parental HEK293 membrane potential dye fluorescence; membrane potential signal change, % at 10 µM; hit rate 60% among 920;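 active means membrane potential signal shifting up or down by more than 3 SD of buffer-only wells, on both duplicate plates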
HEK293 MPD ctr-2: counter-screen for TRPC6 modulators: effect in parental HEK293 cells | membrane potential signal change, % at 10 µM | hit rate 51% among 2,400 | AID 488924 | shares compounds with TRPC6 inhibitor | membrane potential dye fluorescence;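 active means membrane potential signal moves up or down beyond 5 SD from buffer-only wells, on both duplicate plates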
HEK293 MPD ctr 2-2: second check of TRPC6 modulator effects in parental HEK293 cells; shares compounds with TRPC6 inhibitor; membrane potential dye fluorescence; after compound, maximal acetylcholine stimulation; inhibition, % at 10 µM; hit rate 14% among 2,400;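 active means membrane potential signal drops by more than 5 SD from the mean control signal, in both duplicate plates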;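 further: plate controls were acetylcholine ECmax control wells for no effect and buffer only wells for full effect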
TRPC4/MOR mod: mouse TRPC4 off-target activity of TRPC6 modulators. shares compounds with TRPC6 inhibitor. HEK293 TRPC4/mu-opioid, membrane potential fluorescence. percent change from control (negative = decrease, positive = increase), % at 10 µM. hit rate 69% among 2,400;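 active means membrane potential signal moved up or down beyond 5 SD of buffer control wells, in both duplicate plates, actives on both sides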;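 further: plate controls were assay buffer wells for no effect and DAMGO maximal-effect wells for full effect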
TRPC4 ctr inh 2: second check of whether TRPC6 modulators also affect mouse TRPC4. shares compounds with TRPC6 inhibitor. HEK293 TRPC4/mu-opioid, membrane potential dye fluorescence; stimulated with maximal-effect DAMGO. inhibition, % at 10 µM. hit rate 55% among 2,400. AID 488928;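 active means drop in membrane potential signal beyond 5 SD of the control wells in both duplicate plates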;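 further: TRPC4 counter screen for TRPC6 hits run under conditions tuned for TRPC6 not TRPC4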
TRPC6 inh conf: confirmation of mouse TRPC6 inhibitors; shares compounds with TRPC6 inhibitor; hit rate 43% among 3,300; HEK293-TRPC6, membrane potential dye, ACh-evoked depolarization; inhibition, % at 10 µM;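 active means fluorescence ratio falls more than 5 SD below the full-stimulation control mean, in both duplicate runs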;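 further: integrated fluorescence ratio of peak minus minimum over baseline after agonist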
TRPC6 act conf: confirmation of mouse TRPC6 activators; HEK293-TRPC6 membrane potential dye fluorescence, FDSS; activation, % at 10 µM; AID 488961; hit rate 11% among 2,800; shares compounds with TRPC6 inhibitor;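 active means ratio signal rise beyond 5 SD above unstimulated control wells' mean, seen in both duplicate runs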;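 further: plate controls were buffer EC0 wells for no effect and acetylcholine ECmax response for full effect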
Numbers without * were called inactive; i = inactive; . = no result shown; + = active, no number. In the library only some 2.3% were active in any assay of this set; here they are far more common.

SMILES	TRPC6 inhibitor	TRPC4 inh	TRPC4 act	TRPC6 act	TRPC4 PAM	TRPC4 sel inh 2	TRPC4 spec	HEK293 MPD ctr 2-1	HEK293 MPD ctr-1	TRPC6 inh conf	TRPC6 act conf	others
COc1cc(Nc2nc3ccccc3nc2NS(=O)(=O)c2ccc([N+](=O)[O-])cc2)cc(OC)c1OC	-6.41*	i	i	i	i	.	.	.	.	48.5%*	i	HEK293 MPD ctr-2=-116.5%*;HEK293 MPD ctr 2-2=i;TRPC4/MOR mod=-26.5%*;TRPC4 ctr inh 2=50.5%*
CCCCn1c(=NC(=O)c2ccco2)c(C(=O)OCC)cc2c(=O)n3ccccc3nc21	-5.79*	i	i	i	i	.	.	.	.	i	i	HEK293 MPD ctr-2=i;HEK293 MPD ctr 2-2=i;TRPC4/MOR mod=i;TRPC4 ctr inh 2=i
O=[N+]([O-])c1ccc(S(=O)(=O)N2CCN(C3CCN(Cc4ccccc4)CC3)CC2)cc1	-5.87*	i	i	i	i	.	.	.	.	i	i	HEK293 MPD ctr-2=i;HEK293 MPD ctr 2-2=i;TRPC4/MOR mod=i;TRPC4 ctr inh 2=37.5%*
O=C(c1ccccc1[N+](=O)[O-])N1CC2C3C=CC(C3)C2C1 (stereo not drawn)	-5.45*	i	i	i	i	.	.	.	.	i	i	HEK293 MPD ctr-2=i;HEK293 MPD ctr 2-2=i;TRPC4/MOR mod=i;TRPC4 ctr inh 2=i
NCCOc1ccccc1-c1ccccc1	i	i	i	i	i	.	.	.	.	.	.
CCOc1ccc(NC(=O)C2CCCN(C)C2)cc1 (stereo not drawn)	i	i	i	i	i	.	.	.	.	.	.
CN(C)CCC(=O)N1c2ccccc2Sc2ccc(C(F)(F)F)cc21	-6.26*	i	i	i	i	.	.	.	.	89.0%*	.	HEK293 MPD ctr-2=88.0%*;HEK293 MPD ctr 2-2=91.5%*;TRPC4/MOR mod=13.5%*;TRPC4 ctr inh 2=37.5%*
CC(C)[N+](C)(C)CC#CC(O)(c1ccccc1)c1ccccc1	-9.15*	i	i	i	i	i	i	25.0%*	i	85.1%*	i
OC(CNCC1CCCO1)Cn1c2ccccc2c2ccccc21 (stereo not drawn)	-6.48*	i	i	i	i	.	.	.	.	83.5%*	.	HEK293 MPD ctr-2=312.0%*;HEK293 MPD ctr 2-2=73.0%*;TRPC4/MOR mod=36.5%*;TRPC4 ctr inh 2=65.0%*
C=CCN(C(=O)Cn1nnc2ccccc21)C(C(=O)NCCOC)c1ccc(OC)cc1OC (stereo not drawn)	i	i	i	i	i	.	.	.	.	.	.
Cc1c(C(=O)NCC2CCCO2)cccc1[N+](=O)[O-] (stereo not drawn)	i	i	i	i	i	.	.	.	.	.	.
CCCCNc1nc2sc3c(c2c(=O)n1-c1cccc(Cl)c1)CCN(C)C3	-6.08*	i	i	i	i	.	.	.	.	i	i	HEK293 MPD ctr-2=i;HEK293 MPD ctr 2-2=i;TRPC4/MOR mod=i;TRPC4 ctr inh 2=57.5%*
CC(=O)c1cccc(Nc2c3c(nc4ccccc24)CCC3)c1	i	i	i	i	i	.	.	.	.	.	.
O=C(Nc1ccccc1N1CCOCC1)c1ccc(Cl)nc1	i	i	i	i	i	.	.	.	.	.	.
Cc1c(CCOC(=O)c2ccc([N+](=O)[O-])cc2)sc[n+]1CC(=O)c1ccccc1	-7.41*	-6*	i	i	i	.	.	.	.	39.5%*	i	HEK293 MPD ctr-2=-262.0%*;HEK293 MPD ctr 2-2=i;TRPC4/MOR mod=-40.5%*;TRPC4 ctr inh 2=35.5%*
Cn1c(O)c(/C=N/NC(=O)c2cc3ccccc3cc2O)c2ccccc21	i	i	105*	44.4*	33*	.	.	.	.	i	256.0%*	HEK293 MPD ctr-2=+;HEK293 MPD ctr 2-2=i;TRPC4/MOR mod=297.5%*;TRPC4 ctr inh 2=i
O=C(C1CCCCCC1)N1CC[C@@H](N2CCC(O)CC2)[C@H](O)C1	i	i	i	i	i	.	.	.	.	.	.
CC(=O)Nc1cccc(NC(=S)Nc2cccc(Cl)c2Cl)c1	i	i	i	i	i	.	.	.	.	.	.
O=C(c1ccc(NS(=O)(=O)c2ccccc2)cc1)N1CCOCC1	i	i	i	i	i	.	.	.	.	.	.
CCc1cc(C(c2ccc(OC)c(OC)c2)N2CCOCC2)c(NC(=O)c2ccccc2)s1 (stereo not drawn)	i	i	i	i	i	.	.	.	.	.	.
Cn1c(NCc2c[nH]c3ccccc23)nc2ccccc21	-6.72*	-5*	i	i	i	48.0%*	-12.0%*	i	-214.0%*	i	i
CC(C)C(NC(=O)c1c(F)cccc1F)C(=O)NCC(c1ccccc1)N(C)C (stereo not drawn)	-5.08*	i	i	i	i	.	.	.	.	i	.	HEK293 MPD ctr-2=i;HEK293 MPD ctr 2-2=i;TRPC4/MOR mod=55.0%*;TRPC4 ctr inh 2=58.0%*
Cc1cccc(NC(=O)C(C)SCc2nc3sc4c(c3c(=O)[nH]2)CCCC4)n1 (stereo not drawn)	i	i	i	i	i	.	.	.	.	.	.
O=C(CSc1nnc(-c2ccco2)n1Cc1ccccc1)OC1CCCCC1	i	i	i	11.8*	i	.	.	.	.	i	86.0%*	HEK293 MPD ctr-2=382.5%*;HEK293 MPD ctr 2-2=i;TRPC4/MOR mod=53.0%*;TRPC4 ctr inh 2=52.0%*
CC1CCN(c2nc(/C=C/c3ccccc3)nc3ccccc23)CC1	-6.07*	i	i	i	i	.	.	.	.	i	i	HEK293 MPD ctr-2=i;HEK293 MPD ctr 2-2=i;TRPC4/MOR mod=-19.0%*;TRPC4 ctr inh 2=i
Cc1cccc(-c2sc(Nc3ccccc3)n[n+]2-c2ccc(F)cc2)c1	i	i	i	i	i	.	.	.	.	.	.
CCSc1nsc(NC(=O)Nc2ccccc2F)n1	i	i	i	i	i	.	.	.	.	.	.
CCOC(=O)C1=C(c2ccccc2)NC(=O)NC1c1ccc(O)c(OCC)c1 (stereo not drawn)	i	i	i	i	i	.	.	.	.	.	.
Cc1cccc(C)c1NC(=O)COC(=O)c1cccnc1	i	i	i	i	i	.	.	.	.	.	.
OCCNCc1cc(Br)ccc1OCc1ccc(Cl)cc1	-5.65*	i	i	i	i	.	.	.	.	45.0%*	.	HEK293 MPD ctr-2=101.5%*;HEK293 MPD ctr 2-2=i;TRPC4/MOR mod=17.0%*;TRPC4 ctr inh 2=89.0%*
